Screening data deposited in PubChem BioAssay by several laboratories.
An excerpt weighted towards active compounds, which were near 2.6% of everything screened.
SENP8 block-1 = inhibitors of human SENP8 protease | purified SENP8, Z-RLRGG-aminoluciferin cleavage, luminescence | inhibition, % at 10 µM | actives 1.2% (n = 330,000); in the data active means inhibition above about 50%
Target sequence (Q96LD8 whole entry, looked up): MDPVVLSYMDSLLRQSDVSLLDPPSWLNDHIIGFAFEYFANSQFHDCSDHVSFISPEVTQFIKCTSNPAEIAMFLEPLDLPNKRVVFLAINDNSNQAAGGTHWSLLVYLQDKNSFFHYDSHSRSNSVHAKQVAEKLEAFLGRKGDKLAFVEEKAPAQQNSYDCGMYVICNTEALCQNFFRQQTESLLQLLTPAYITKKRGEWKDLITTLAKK
SENP7 block = inhibitors of human SENP7 protease; inhibition, % at 5 µM; actives 1.5% (n = 330,000); recombinant SENP7, Z-RLRGG-aminoluciferin luminescence, 40 min;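 active means inhibition above about 50% at the single test dose, limit read from the data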;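 further: plate controls were DMSO with enzyme for no effect and no enzyme buffer wells for full effect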
SENP6 inh = SENP6 protease inhibition | Q9GZR1 | inhibition, % at 10 µM | AID 2599 | actives 1.8% (n = 330,000) | Recombinant SENP6 catalytic domain, aminoluciferin luminescence;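 active means inhibition above about 50% at the single tested dose, limit read from the data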;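 further: plate controls were DMSO wells with enzyme for no effect and DMSO wells lacking enzyme for full effect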
Target sequence (Q9GZR1 628-1112 limits assumed): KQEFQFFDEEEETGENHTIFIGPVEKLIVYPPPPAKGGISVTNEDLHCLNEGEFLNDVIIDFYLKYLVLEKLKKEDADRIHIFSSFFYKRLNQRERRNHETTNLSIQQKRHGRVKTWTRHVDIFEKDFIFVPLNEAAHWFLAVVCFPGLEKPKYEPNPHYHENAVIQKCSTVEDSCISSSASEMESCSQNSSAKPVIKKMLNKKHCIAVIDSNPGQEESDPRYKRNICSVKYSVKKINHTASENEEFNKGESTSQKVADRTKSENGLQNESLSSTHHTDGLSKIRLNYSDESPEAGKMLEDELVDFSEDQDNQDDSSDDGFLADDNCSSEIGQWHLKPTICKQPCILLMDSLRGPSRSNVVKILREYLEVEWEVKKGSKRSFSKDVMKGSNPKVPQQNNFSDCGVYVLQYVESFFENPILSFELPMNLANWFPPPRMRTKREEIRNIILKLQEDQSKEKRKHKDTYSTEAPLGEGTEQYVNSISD
UCH37 DUB inh = blocks the human deubiquitinase UCH37 | Q9Y5K5 | purified proteasome/UCH37, Ub-AMC cleavage fluorescence | inhibition, % (no concentration beside the values) | actives 0.33% (n = 330,000) | AID 588478;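 active means mean inhibition over replicate wells above about 20%, limit read from the data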;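 further: 0% = compound-free wells with enzyme and 100% = wells lacking proteasome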
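Assay system: Proteasome-bound UCH37. Buffer or medium: pH 7.4 Tris-HCl (50 mM) with ovalbumin, ATP-MgCl2, DTT. Incubation: 30 min preincubation with enzyme, 25 min cleavage at room temperature. Measured by: fluorescence, ex 355 nm, em 460 nm. Read-out basis: percent inhibition. Control set: wells without proteasome as full block, compound-free enzyme plus substrate as uninhibited.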
SENP8 block-2 = inhibitors of human SENP8 protease; Q96LD8; recombinant SENP8, Nedd8 substrate fluorescence; inhibition, % at 20 µM; actives 0.64% (n = 360,000); AID 602440; in the data active means inhibition mostly above about 40%, no sharp cut-off; inactive means mostly below about 27%
SENP1 FRET inh = SENP1 (human) catalytic domain inhibition. recombinant SENP1 catalytic domain, CyPet-SUMO1-YPet FRET cleavage. actives 0.21% (n = 360,000). inhibition, % at 10 µM;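 active means inhibition at least 30% at 10 µM, raw YFP signal under a set limit, fluorescence ratio 0.5 to 1.5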;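 further: 0% = enzyme with DMSO and 100% = no enzyme wells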
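Assay system – human recombinant His6-tagged SENP1 catalytic domain enzyme · Input – SENP1 enzyme, 20 pM final · Buffer or medium – Tris pH 8 buffer plus EDTA, NaCl, BME, BSA, NP40, catalase · Schedule – 50 min reaction at room temperature · Technique – FRET read of cyan and yellow fluorescence · Control set – no-enzyme wells low, DMSO-plus-enzyme wells high control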
UCH37 confirm = confirmation of human UCH37 deubiquitinating enzyme inhibitors; shares compounds with UCH37 DUB inh; Proteasome-bound UCH37, Ub-AMC cleavage fluorescence; inhibition, % at 20 µM; actives 27% (n = 480); AID 624100;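 active means average inhibition over replicates above about 50%, so the earlier screening hit is confirmed, limit read from the data; inactive means the rest, counted as false positives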;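 further: based on cleavage rate fitted by regression over a 30 min kinetic read; 0% = proteasome plus Ub-AMC and 100% = Ub-AMC without proteasome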
* hit, by the source's call; i = inactive; nt = no result shown.

SMILES	SENP8 block-1	SENP7 block	SENP6 inh	UCH37 DUB inh	SENP8 block-2	SENP1 FRET inh	UCH37 confirm
CCCCCc1ccc(OCCOCCn2c[n+](C)c3ccccc32)c(CCCCC)c1	nt	nt	nt	33*	12	2	57*
CC(C)n1cc(/C=C/c2cc[n+](C)cc2)c2ccccc21	-2	12	0	28*	30	-24	19
O=C(O)CN1C(=O)/C(=C\c2ccccc2OCc2ccc(Cl)cc2Cl)SC1=S	12	-2	1	26*	3	1	54*
COc1ccc(C(=O)NCCCCCC(=O)NN=Cc2ccco2)cc1OC	nt	nt	nt	4	nt	nt	nt
NC(=O)COc1ccc2cc(-c3ccccc3)c(=O)oc2c1	-19	5	-8	i	-415	-25	nt
CCc1ccc(-n2c(C)cc(C=NNC(=O)c3ccncc3)c2C)cc1	nt	nt	nt	7	nt	nt	nt
COc1cccc(C(=O)Nc2nc(-c3ccncc3)cs2)c1	-4	7	1	0	-15	0	nt
NC(=O)COC(=O)c1ccc(Cl)c(S(=O)(=O)N(Cc2ccccc2)c2ccc(Cl)cc2)c1	-5	1	0	39*	16	1	-37
Nc1ccc(C(=O)OCC(=O)N2CCOCC2)cc1[N+](=O)[O-]	2	0	-17	38*	22	1	8
CCOC(=O)C1CCCc2c1[nH]c1c(C(N)=O)cccc21 (stereo not drawn)	-3	-8	-19	53*	-60	-75	-13
CC(C)(C)c1ccc(C(=O)NCC(=O)NN=Cc2cccnc2)cc1	nt	nt	nt	4	nt	nt	nt
O=C(NCCC1=CCCCC1)c1ccc(Br)o1	4	7	6	83*	32	-1	91*
O=S(=O)(O)c1cc(O)c(N=Nc2ccc(O)cc2O)c2ccccc12	nt	nt	nt	31*	12	3	51*
CCCCCCCCCCCCCCCCn1cc[n+](CC(C)=O)c1	nt	nt	nt	85*	10	-1	96*
O=C(O)/C=C/C(=O)Nc1ccc(C(=O)c2ccccc2)cc1	-6	0	-9	7	13	1	nt
CSc1nc(Oc2ccc(Cl)cc2)c2sccc2n1	12	0	-6	36*	37	2	16
COc1ccc(-c2nnc(-c3ccc(N(C)C)cc3)o2)cc1	-10	4	3	-158	-304	-8	nt
CN(C)S(=O)(=O)c1ccc(C(=O)Nc2nnc(-c3cccs3)o2)cc1	-7	4	-1	52*	0	2	3
CC(CCc1ccc2c(c1)OCO2)=N/N=C1/NC(=O)CC(C(=O)Nc2ccc(C(=O)O)cc2)S1 (stereo not drawn)	nt	nt	nt	0	nt	nt	nt
COc1cc(-c2nc3ccccn3c2N=Cc2ccc(F)cc2)ccc1O	nt	nt	nt	-202	nt	nt	nt
O=C(COC(=O)c1ccc([N+](=O)[O-])o1)NC1CCCCC1	12	18	2	26*	33	0	19
NC(=O)CC(NC(=O)Cc1ccc(Br)cc1)c1ccc(NCCOc2ccccc2)c([N+](=O)[O-])c1 (stereo not drawn)	2	-3	-8	36*	13	4	15
C=CCN1C=C2C(=O)C(C)(OC(=O)c3cccs3)C(=O)C=C2C=C1CCCC(=O)OC (stereo not drawn)	-1	5	5	6	20	-25	nt
COC(=O)COc1ccc(S(=O)(=O)NCCC2=CCCCC2)cc1C	-1	6	-1	55*	18	0	60*
CCOc1cc(C=NNC(=O)c2cccs2)cc([N+](=O)[O-])c1O	nt	nt	nt	30*	nt	nt	40
SMILES	SENP8 block-1	SENP7 block	SENP6 inh	UCH37 DUB inh	SENP8 block-2	SENP1 FRET inh	UCH37 confirm
CCN(C(=O)COC(=O)c1cccnc1SC)C1CCS(=O)(=O)C1 (stereo not drawn)	-4	-6	1	-7	13	0	nt
Cc1nc(NC(=O)c2cc3c(s2)CCCCC3)sc1C(=O)N(C)C	0	14	2	5	-127	0	nt
COc1ccc2oc(C(=O)OCC(=O)NCCc3ccccc3)c(C)c2c1	18	3	-8	-42	-430	-1	nt
CCOc1ccc(NC(=O)CC(C)=NNC(=O)c2cnccn2)cc1	nt	nt	nt	0	nt	nt	nt
Cc1ccc(S(=O)(=O)Nc2cc(C)on2)cc1	-6	-16	-12	0	5	1	nt
O=C(O)c1ccc(NC2=C(N3CCOCC3)C(=O)c3ccccc3C2=O)cc1	12	3	43	34*	53*	-60	18
O=C(Cc1cccc2ccccc12)NN=Cc1ccc(F)cc1	nt	nt	nt	2	nt	nt	nt
CC(C)(C)OC(=O)NCc1ccc(CNC(=O)c2[nH]cnc2C(=O)NC2CCN(C(=O)OC(C)(C)C)CC2)cc1	-2	2	-3	39*	9	2	-16
CCOC(=O)CC1=NN(c2ccccc2)C(=O)/C1=C\c1ccc(OC)cc1OC	-2	-1	-10	35*	11	2	-3
O=C(O)c1ccc([N+](=O)[O-])c2c1C(=O)c1ccccc1C2=O	-6	-4	-7	6	18	1	nt
CCCNS(=O)(=O)c1ccc(OCC(=O)NCCC2=CCCCC2)cc1	2	-3	-19	36*	18	1	45
O=S(=O)(O)c1cccc2c(N=Nc3ccc(O)c4ncccc34)cccc12	nt	nt	nt	36*	26	-8	39
COc1ccc(N(C(=O)c2ccc(Cl)cc2)C2=CC3CCC(C2)N3C)cc1 (stereo not drawn)	-2	2	-20	42*	29	1	0
CC1CCCCC1NC(=O)COC(=O)c1ccc([N+](=O)[O-])o1 (stereo not drawn)	37	14	22	30*	18	-5	1
CCCCCc1ccc(OCCC[n+]2ccccc2)c(CCCCC)c1	-2	-1	-11	30*	16	2	36
CN1C(=O)/C(=C/C=C2/CCCN2C)N(C)C1=S	-8	4	7	34*	9	-31	29
Cc1ccc(C)c(NC(=O)CCC(=O)NN=Cc2ccc[nH]2)c1	nt	nt	nt	2	nt	nt	nt
Cc1ccc(C(=O)ONc2ccc(N=NC(=O)c3ccccc3O)cc2)cc1	24	-2	20	27*	32	12	31
COc1cc(C=Nn2cnnc2-n2nc(C)cc2C)cc([N+](=O)[O-])c1O	nt	nt	nt	29*	nt	nt	25
COc1ccc(C=NNS(=O)(=O)c2ccccc2)cc1OS(=O)(=O)c1ccccc1	nt	nt	nt	9	nt	nt	nt
CC(Sc1nnc(-c2cccnc2)n1N)C(=O)NCCC1=CCCCC1 (stereo not drawn)	5	-3	-13	63*	12	1	52*
CN1C2CCC1/C(=C/c1cccn1C)C(=O)/C2=C\c1cccn1C	-6	4	9	29*	2	-25	15
O=C(COC(=O)c1ccc([N+](=O)[O-])o1)NC1CCCC1	5	4	13	32*	40*	-1	10
CC(CC(=O)Nc1ccc(OCc2ccccc2)cc1)=NNC(=O)C(=O)Nc1cccc(C)c1	nt	nt	nt	1	nt	nt	nt
O=C(C1=C(c2ccccc2)C(=O)c2ccccc2C1=O)c1ccccc1	nt	nt	nt	6	35	0	nt
Cc1ccc(NC(=O)ON=C2CCCCC2c2ccc([N+](=O)[O-])cc2[N+](=O)[O-])cc1 (stereo not drawn)	nt	nt	nt	3	nt	nt	nt
CCN(CC)c1ccc(/C=C(/C#N)C(=O)NC(C)C)o1	5	3	14	29*	30	-32	28
